Data set [1] can be described thus: Tmax in C57BL/6J mouse at 3 mg/kg, po. The format is ADME, organism-based. The arrangement: dose 3 mg/kg, route oral. The settings on record: in vivo. An outline of the steps:
(§1)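 Single 3 mg/kg oral or iv dose to overnight-fasted male C57BL/6J mice (n = 6). Serial EDTA blood sampling at pre-dose and 0.15–48 h post-dose. Plasma separated at 4 °C, stored at -70 °C and analysed by LC–MS/MS on a C18 column. %F derived against iv AUC. Values are mean SD.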

The nature of data set [2]: AUC in C57BL/6J mouse at 3 mg/kg, iv. The format is ADME, organism-based. On the set-up: dose 3 mg/kg, route intravenous. As to conditions: plasma. An outline of the steps:
as §1

Data set [3] has as its system Mus musculus. In words: Antidiabetic activity in fed db/db hyperglycemic mouse model assessed as decrease in serum glucose AUC at 3 mg/kg, po measured up to 24 hrs by DPEC-GOD/POD method relative to vehicle-treated control. The format is functional. The arrangement: scale not given: the % may be the effect or the level left. In outline: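 Fed male-unspecified db/db mice dosed orally at 3 mg/kg, with blood taken at time points up to 24 h. Serum glucose measured promptly by the GOD/POD method on duplicate samples. Glucose AUC compared with vehicle control by two-way ANOVA with Bonferroni post test. Values are mean SEM.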

Data set [4] in a line: Oral bioavailability in C57BL/6J mouse at 3 mg/kg. The data set is classed as ADME, organism-based. The settings on record: in vivo. In outline: as §1
A short description of data set [5]: Elimination rate constant in C57BL/6J mouse at 3 mg/kg, po. The format is ADME, organism-based. On the set-up: dose 3 mg/kg, route oral. The settings on record: in vivo. In outline:
as §1

In data set [6] the test system is Mus musculus. In words: Antidiabetic activity in fed db/db hyperglycemic mouse model assessed as decrease in serum glucose AUC at 3 mg/kg, po measured up to 2 hrs by DPEC-GOD/POD method relative to vehicle-treated control. The format is functional. On the set-up: scale not given: the % may be the effect or the level left.
Data set [7] can be described thus: AUC (0 to infinity) in C57BL/6J mouse at 3 mg/kg, po. The format is ADME, organism-based. The arrangement: time infinity, dose 3 mg/kg, route oral. As to conditions: plasma. An outline of the steps:
as §1

Data set [8] can be described thus: Cmax in C57BL/6J mouse at 3 mg/kg, po. The format is ADME, organism-based. The arrangement: dose 3 mg/kg, route oral. As to conditions: in vivo. In outline:
as §1

Data set [9] can be described thus: Half life in C57BL/6J mouse at 3 mg/kg, po. The data set is classed as ADME, organism-based. The arrangement: dose 3 mg/kg, route oral. The settings on record: in vivo. An outline of the steps: as §1
Data set [10] has as its system Mus musculus. In words: Antidiabetic activity in overnight fasted C57BL/6J mouse assessed as decrease in serum glucose level at 3 mg/kg, po administered 0.5 hrs prior to glucose challenge measured at 30 to 60 mins by DPEC-GOD/POD method. The format is functional, organism-based. On the set-up: dose 3 mg/kg. An outline of the steps: (§2)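 Male C57BL/6J mice fasted overnight with water ad libitum. Dosed orally at 3 mg/kg 0.5 h before the oral glucose load. Serum glucose read by the GOD/POD method at 15–240 min on duplicate samples, then 0–240 min AUC taken. Two-way ANOVA with Bonferroni post test against vehicle. Values are mean SEM.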

Data set [11] relates to Mus musculus. In words: Antidiabetic activity in overnight fasted C57BL/6J mouse assessed as decrease in serum glucose AUC at 3 mg/kg, po administered 0.5 hrs prior to glucose challenge measured up to 240 mins by DPEC-GOD/POD method relative to vehicle-treated control. On the set-up: scale not given: the % may be the effect or the level left. The format is functional. In outline: as §2

In another data set the target is Cytochrome P450 3A4 (Homo sapiens, UniProt P08684). Put plainly: Inhibition of human CYP3A4 expressed in Escherichia coli using midazolam as substrate up to 100 uM preincubated for 5 mins followed by NADPH addition measured after 20 mins by HPLC analysis. The format is ADME.
For the next data set, the target named is Cytochrome P450 2D6 (Homo sapiens, UniProt P10635). Put plainly: Inhibition of human CYP2D6 expressed in Escherichia coli using bufuralol as substrate up to 100 uM preincubated for 5 mins followed by NADPH addition measured after 20 mins by HPLC analysis. The format is ADME.
A further data set deals with T1, Cytochrome P450 1A2 (Homo sapiens, UniProt P05177).
T1 sequence (P05177 whole entry): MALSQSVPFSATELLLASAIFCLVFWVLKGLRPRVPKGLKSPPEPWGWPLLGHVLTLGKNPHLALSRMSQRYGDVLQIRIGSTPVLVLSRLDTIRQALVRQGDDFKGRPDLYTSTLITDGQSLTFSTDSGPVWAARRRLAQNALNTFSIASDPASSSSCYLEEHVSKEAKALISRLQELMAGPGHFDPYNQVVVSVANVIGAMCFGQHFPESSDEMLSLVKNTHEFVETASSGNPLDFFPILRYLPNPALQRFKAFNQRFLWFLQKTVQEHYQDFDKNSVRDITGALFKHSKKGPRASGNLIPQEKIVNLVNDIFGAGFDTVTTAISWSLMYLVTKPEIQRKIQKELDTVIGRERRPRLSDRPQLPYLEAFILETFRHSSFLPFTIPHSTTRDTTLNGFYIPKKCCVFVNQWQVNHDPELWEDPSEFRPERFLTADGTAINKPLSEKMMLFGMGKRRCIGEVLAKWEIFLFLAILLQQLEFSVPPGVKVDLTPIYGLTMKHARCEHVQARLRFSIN
In words: Inhibition of human CYP1A2 expressed in Escherichia coli using ethoxyresorufin as substrate up to 100 uM preincubated for 5 mins followed by NADPH addition measured after 20 mins by HPLC analysis. The data set is classed as ADME.

A further data set concerns the target T2, Cytochrome P450 2C8 (Homo sapiens, UniProt P10632).
T2 sequence (P10632 whole entry): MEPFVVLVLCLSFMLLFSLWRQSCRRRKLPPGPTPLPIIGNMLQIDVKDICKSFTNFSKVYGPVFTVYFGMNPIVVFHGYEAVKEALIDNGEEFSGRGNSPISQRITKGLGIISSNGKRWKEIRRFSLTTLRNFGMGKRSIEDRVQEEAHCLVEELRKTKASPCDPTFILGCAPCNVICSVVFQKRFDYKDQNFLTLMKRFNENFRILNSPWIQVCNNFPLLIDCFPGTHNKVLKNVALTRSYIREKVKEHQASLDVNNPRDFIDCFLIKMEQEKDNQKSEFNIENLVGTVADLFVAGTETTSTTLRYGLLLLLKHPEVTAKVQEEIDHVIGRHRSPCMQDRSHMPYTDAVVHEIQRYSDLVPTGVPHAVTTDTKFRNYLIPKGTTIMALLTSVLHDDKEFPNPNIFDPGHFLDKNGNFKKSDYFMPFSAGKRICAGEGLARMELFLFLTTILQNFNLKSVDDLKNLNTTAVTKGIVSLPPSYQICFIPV
In words: Inhibition of human CYP2C8 expressed in Escherichia coli using paclitaxel as substrate up to 100 uM preincubated for 5 mins followed by NADPH addition measured after 20 mins by HPLC analysis. The format is ADME.

A further data set deals with Cytochrome P450 2C19 (Homo sapiens, UniProt P33261). Put plainly: Inhibition of human CYP2C19 expressed in Escherichia coli using S-mephenytoin as substrate up to 100 uM preincubated for 5 mins followed by NADPH addition measured after 20 mins by HPLC analysis. The data set is classed as ADME.
In a further data set the target is Cytochrome P450 2C9 (Homo sapiens, UniProt P11712). In words: Inhibition of human CYP2C9 expressed in Escherichia coli using diclofenac as substrate up to 100 uM preincubated for 5 mins followed by NADPH addition measured after 20 mins by HPLC analysis. The format is ADME.

The source made the active and inactive calls.

Cytochrome P450 2D6, sequence (P10635 whole entry): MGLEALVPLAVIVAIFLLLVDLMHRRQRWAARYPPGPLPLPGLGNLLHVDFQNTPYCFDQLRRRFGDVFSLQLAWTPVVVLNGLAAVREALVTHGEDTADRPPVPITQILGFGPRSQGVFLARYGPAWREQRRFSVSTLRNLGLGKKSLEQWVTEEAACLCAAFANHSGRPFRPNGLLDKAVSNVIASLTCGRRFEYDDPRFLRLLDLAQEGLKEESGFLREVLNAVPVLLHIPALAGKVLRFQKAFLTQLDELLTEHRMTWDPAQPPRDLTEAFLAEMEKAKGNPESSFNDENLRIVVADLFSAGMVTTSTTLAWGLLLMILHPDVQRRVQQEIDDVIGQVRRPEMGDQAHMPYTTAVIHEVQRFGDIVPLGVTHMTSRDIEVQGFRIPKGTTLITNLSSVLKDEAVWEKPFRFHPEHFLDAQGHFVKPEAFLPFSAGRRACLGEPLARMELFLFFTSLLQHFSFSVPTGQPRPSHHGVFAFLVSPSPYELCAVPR
Cytochrome P450 2C9, sequence (P11712 whole entry): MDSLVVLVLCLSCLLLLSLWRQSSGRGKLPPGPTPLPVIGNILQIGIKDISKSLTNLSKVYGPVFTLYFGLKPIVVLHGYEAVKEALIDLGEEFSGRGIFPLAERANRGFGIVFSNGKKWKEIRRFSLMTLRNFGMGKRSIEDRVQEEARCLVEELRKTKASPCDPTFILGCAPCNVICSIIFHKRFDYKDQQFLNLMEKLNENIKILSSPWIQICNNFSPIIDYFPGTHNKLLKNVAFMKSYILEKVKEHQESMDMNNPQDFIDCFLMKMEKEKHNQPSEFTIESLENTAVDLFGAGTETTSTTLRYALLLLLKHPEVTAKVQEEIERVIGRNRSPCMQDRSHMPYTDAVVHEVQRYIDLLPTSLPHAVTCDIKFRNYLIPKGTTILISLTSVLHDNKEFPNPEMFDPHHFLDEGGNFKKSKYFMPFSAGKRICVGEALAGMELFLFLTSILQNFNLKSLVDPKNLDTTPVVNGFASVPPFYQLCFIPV
Cytochrome P450 2C19, sequence (P33261 whole entry): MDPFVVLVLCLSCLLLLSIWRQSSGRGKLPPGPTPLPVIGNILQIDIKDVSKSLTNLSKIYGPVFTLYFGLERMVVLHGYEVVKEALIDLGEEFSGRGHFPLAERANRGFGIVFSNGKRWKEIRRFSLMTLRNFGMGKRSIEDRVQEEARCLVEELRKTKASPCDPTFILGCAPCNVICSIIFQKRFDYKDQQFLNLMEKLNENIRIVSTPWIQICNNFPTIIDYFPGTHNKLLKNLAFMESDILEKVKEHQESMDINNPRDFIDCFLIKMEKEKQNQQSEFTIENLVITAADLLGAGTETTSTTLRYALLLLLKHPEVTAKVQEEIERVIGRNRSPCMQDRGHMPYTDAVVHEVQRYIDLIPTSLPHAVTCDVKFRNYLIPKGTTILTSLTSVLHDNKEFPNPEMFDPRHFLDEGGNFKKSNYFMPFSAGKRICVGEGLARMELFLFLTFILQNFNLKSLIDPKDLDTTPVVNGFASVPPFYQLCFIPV
Cytochrome P450 3A4, sequence (P08684 whole entry): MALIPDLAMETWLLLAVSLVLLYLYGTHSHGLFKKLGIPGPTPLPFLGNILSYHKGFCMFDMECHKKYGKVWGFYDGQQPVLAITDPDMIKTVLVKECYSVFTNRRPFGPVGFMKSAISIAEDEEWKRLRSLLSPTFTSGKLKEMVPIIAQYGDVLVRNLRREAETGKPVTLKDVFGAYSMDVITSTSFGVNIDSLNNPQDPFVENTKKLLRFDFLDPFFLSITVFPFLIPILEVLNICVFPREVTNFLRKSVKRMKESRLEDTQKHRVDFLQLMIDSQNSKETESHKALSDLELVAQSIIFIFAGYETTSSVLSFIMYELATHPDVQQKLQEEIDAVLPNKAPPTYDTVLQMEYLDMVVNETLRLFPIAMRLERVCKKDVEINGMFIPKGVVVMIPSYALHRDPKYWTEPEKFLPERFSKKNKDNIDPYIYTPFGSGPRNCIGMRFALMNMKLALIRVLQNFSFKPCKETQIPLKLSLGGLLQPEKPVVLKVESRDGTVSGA

Usually Tmax stands for the time from dosing to the highest level. For orientation: AUC means concentration integrated over time. A word on the bioavailability: it is dose-corrected exposure relative to a reference, in per cent. As usually defined, the AUC(0-inf) is total exposure, with the tail of the curve extrapolated. A word on the Cmax: it is the highest concentration seen after dosing. By half-life is commonly meant the time needed for the level to fall by half in the phase considered. In the case of `N[C@@H](CC(=O)N1CCn2c(nnc2C(F)(F)F)C1)Cc1cc(F)c(F)cc1F` [SITAGLIPTIN], the Tmax in data set [1] came to 13.2 min. Besides, the AUC in data set [2] is 740 ng·h/mL. Besides, the Activity with Mus musculus [3] was determined as 1.48%; in the data set on Mus musculus [6], 20.8%; in the data set on Mus musculus [11], 17.9%. Also, in data set [4], the bioavailability is 75.7%. Further, the k el in [5] was 0.000233 s⁻¹. The same molecule came in with an AUC(0-inf) in [7] of 560 ng·h/mL. Moreover, in [8], the Cmax was 310 ng/mL. In data set [9], this molecule showed a half-life of 93.6 min. Further, the result with Mus musculus [10] was Active.

Take `NC[C@H]1CN(CCc2ccc3c(c2)OCO3)C(=O)C[C@@H]1c1cc(F)ccc1F`: the “inhibition (INH)” value against Cytochrome P450 3A4, on Cytochrome P450 2D6, against Cytochrome P450 1A2, against Cytochrome P450 2C8, against Cytochrome P450 2C19 and against Cytochrome P450 2C9 was “Not Active” throughout. In addition, in data set [1], the Tmax was determined as 16.8 min. In [2], this molecule came in with an AUC of 1270 ng·h/mL. Moreover, the Activity in the data set on Mus musculus [3] turned out to be 20.62%; in the data set on Mus musculus [6] it was 38.29%; with Mus musculus [11], 38.9%. The bioavailability in data set [4] was found to be 79.5%. Moreover, the k el in data set [5] is 3.33e-05 s⁻¹. In data set [7], this molecule returned an AUC(0-inf) of 1010 ng·h/mL. Also, in [8], the Cmax is 420 ng/mL. Further, the half-life in data set [9] was 539 min.

Source of the values: ChEMBL document CHEMBL3232926, “Design, synthesis and biological evaluation of novel aminomethyl-piperidones based DPP-IV inhibitors” (Bioorg Med Chem Lett, 2014).
